Measured values published in paper PMC7214649 (Clinical and Translational Science, 2020).
pIC50: −log10 of the molar value. Where two headings read alike, the source gives them in different places.

Assays:
P-gp [1] = target: T1, P-gp (Homo sapiens, UniProt P08183); details: single dose venetoclax 100 mg, female healthy volunteers; cited from earlier work
[2] = type: in vivo, human
[3] = cited from earlier work
P-gp [4] = target: T1, P-gp; type: in vivo
CYP3A = experiment: Ritonavir-venetoclax drug interaction study, observed exposure ratios; type: in vivo, human
Outline: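 20 female subjects, […], all drugs given orally; serial blood sampling for plasma levels of both the test compound and the CYP3A inhibitor. Validated assays had LLOQ 2.11 ng/mL (test compound) and 9.73 ng/mL (inhibitor), bias -4.7% to 7.1%, and CV 1.6% to 9.6%. Ratio is Cmax or AUC on coadministration over dosing alone; AUC96 runs 0–96 h postdose.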

[5] = type: in vivo, human; remark: listed apart in the source
[6] = fed conditions; cited from earlier work
[7] = Cohort 1: venetoclax 10 mg with single dose ritonavir 50 mg vs venetoclax alone, period 1 day 1 vs period 2 day 1
[8] = Cohort 2: venetoclax 10 mg with single dose ritonavir 100 mg vs venetoclax alone, period 1 day 1 vs period 2 day 1
[9] = Cohort 3: venetoclax 10 mg with ritonavir 50 mg q.d. for 11 days vs venetoclax alone, multiple-dose effect, period 1 day 1 vs period 2 day 11

T1 sequence (P08183 whole entry): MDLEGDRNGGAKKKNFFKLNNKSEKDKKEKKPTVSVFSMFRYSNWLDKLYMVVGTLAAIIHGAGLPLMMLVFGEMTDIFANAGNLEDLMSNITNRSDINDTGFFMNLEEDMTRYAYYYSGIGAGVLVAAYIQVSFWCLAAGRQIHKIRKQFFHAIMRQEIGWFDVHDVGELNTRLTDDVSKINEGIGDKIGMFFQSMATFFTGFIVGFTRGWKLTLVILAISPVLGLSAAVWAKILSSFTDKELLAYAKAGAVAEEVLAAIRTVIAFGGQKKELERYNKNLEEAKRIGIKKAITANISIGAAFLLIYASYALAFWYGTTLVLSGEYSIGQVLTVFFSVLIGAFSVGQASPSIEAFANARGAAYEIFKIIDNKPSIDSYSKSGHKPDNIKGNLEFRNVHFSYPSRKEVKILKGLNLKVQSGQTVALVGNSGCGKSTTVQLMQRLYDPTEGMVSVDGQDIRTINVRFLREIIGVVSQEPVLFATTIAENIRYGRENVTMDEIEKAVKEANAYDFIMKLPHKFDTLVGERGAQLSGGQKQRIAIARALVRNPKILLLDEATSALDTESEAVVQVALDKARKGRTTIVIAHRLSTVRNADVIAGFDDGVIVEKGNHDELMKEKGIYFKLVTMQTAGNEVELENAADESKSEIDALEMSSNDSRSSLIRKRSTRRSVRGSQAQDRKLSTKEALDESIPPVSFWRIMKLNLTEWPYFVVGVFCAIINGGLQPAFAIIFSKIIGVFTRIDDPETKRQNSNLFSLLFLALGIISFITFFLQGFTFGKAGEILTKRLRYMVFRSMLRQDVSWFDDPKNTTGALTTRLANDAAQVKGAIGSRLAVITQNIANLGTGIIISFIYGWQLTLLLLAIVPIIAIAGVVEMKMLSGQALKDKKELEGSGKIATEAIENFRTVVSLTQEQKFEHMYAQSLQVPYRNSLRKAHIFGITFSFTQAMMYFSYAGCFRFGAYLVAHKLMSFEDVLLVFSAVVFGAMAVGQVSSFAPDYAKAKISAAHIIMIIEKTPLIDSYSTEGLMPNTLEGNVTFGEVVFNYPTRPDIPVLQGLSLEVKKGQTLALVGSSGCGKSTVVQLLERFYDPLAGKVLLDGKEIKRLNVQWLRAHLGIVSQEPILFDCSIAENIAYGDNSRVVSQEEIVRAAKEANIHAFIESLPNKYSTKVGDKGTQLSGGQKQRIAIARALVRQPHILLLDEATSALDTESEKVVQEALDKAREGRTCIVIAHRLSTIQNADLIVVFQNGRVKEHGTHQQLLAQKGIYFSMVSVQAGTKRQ

C[C@H]1O[C@@H](O[C@H]2[C@@H](O)C[C@H](O[C@H]3[C@@H](O)C[C@H](O[C@H]4CC[C@@]5(C)[C@H](CC[C@@H]6[C@@H]5C[C@@H](O)[C@]5(C)[C@@H](C7=CC(=O)OC7)CC[C@]65O)C4)O[C@@H]3C)O[C@@H]2C)C[C@H](O)[C@@H]1O [digoxin]
changes in digoxin half-life or renal clearance (P-gp [1]): no changes | increase in digoxin AUC (P-gp [1]): 9% | increase in digoxin Cmax (P-gp [1]): 35% | CL BSV (between subject variability) ([2]; VEN-DIG model): 12.3 %CV | V2 BSV (between subject variability) ([2]; VEN-DIG model): 28.9 %CV | ALAG (absorption lag time) ([2]; VEN-DIG model final estimate): 0.536 h | Fe (fraction of administered drug excreted into the urine) ([2]; VEN-DIG model final estimate): 0.438% | Ka (first-order absorption rate constant) ([2]; VEN-DIG model final estimate): 0.777 h⁻¹ | V2 (volume of central compartment) ([2]; VEN-DIG model final estimate): 150 L | V3 (volume of peripheral compartment) ([2]; VEN-DIG model final estimate): 592 L | clearance ([2]; female, human, plasma, oral): 262 mL/min | absolute bioavailability [3]: ~ 80% | increase of digoxin bioavailability (P-gp [4]; with venetoclax): 8%

CC1(C)CCC(CN2CCN(c3ccc(C(=O)NS(=O)(=O)c4ccc(NCC5CCOCC5)c([N+](=O)[O-])c4)c(Oc4cnc5[nH]ccc5c4)c3)CC2)=C(c2ccc(Cl)cc2)C1 [venetoclax, Venetoclax]
AUCinf ratio, Observed Central value (CYP3A; [7]): 6.1 | Cmax ratio, Observed Central value (CYP3A; [7]): 2.4 | AUCinf ratio, Observed Central value (CYP3A; [8]): 8.1 | Cmax ratio, Observed Central value (CYP3A; [8]): 2.3 | AUC96 ratio, Observed Central value (CYP3A; [9]): 7.9 | Cmax ratio, Observed Central value (CYP3A; [9]): 2.4 | CL BSV (between subject variability) ([2]; VEN-DIG model): 22 %CV | ALAG (absorption lag time) ([2]; VEN-DIG model final estimate): 1.72 h | Ka (first-order absorption rate constant) ([2]; VEN-DIG model final estimate): 0.209 h⁻¹ | V2 (volume of central compartment) ([2]; VEN-DIG model final estimate): 19.1 L | V3 (volume of peripheral compartment) ([2]; VEN-DIG model final estimate): 25.4 L | CL BSV (between subject variability) ([5]; RTV-VEN model): 32.6 %CV | T50 BSV (between subject variability) ([5]; RTV-VEN model): 26.1 %CV | V2 BSV (between subject variability) ([5]; RTV-VEN model): 64 %CV | V2 (volume of central compartment) ([5]; RTV-VEN model final estimate): 26.8 L | V3 (volume of peripheral compartment) ([5]; RTV-VEN model final estimate): 83.5 L | Kamax (maximum absorption rate constant) ([5]; RTV-VEN model final estimate, time-dependent absorption): 4.76 day⁻¹ | γ (shape factor) ([5]; RTV-VEN model, fixed, estimated value from venetoclax combined data): 5 (fixed ^*) | half-life [6]: ~ 15 hours | pIC50 (P-gp [4]): 6.42

CC(C)c1nc(CN(C)C(=O)N[C@H](C(=O)N[C@@H](Cc2ccccc2)C[C@H](O)[C@H](Cc2ccccc2)NC(=O)OCc2cncs2)C(C)C)cs1 [ritonavir]
CL BSV (between subject variability) ([5]; RTV-VEN model): 17.9 %CV | V2 BSV (between subject variability) ([5]; RTV-VEN model): 54.7 %CV | V2 (volume of central compartment) ([5]; RTV-VEN model final estimate): 30.7 L | Ka (absorption rate constant) ([5]; RTV-VEN model final estimate, first-order absorption): 1.17 day⁻¹
